Results as given in ChEMBL document CHEMBL1649281, “Detection of the novel extended-spectrum beta-lactamase OXA-161 from a plasmid-located integron in Pseudomonas aeruginosa clinical isolates from Spain” (2009).
In brackets after ≈: the same amount, converted by molar mass.

Tests used:
Assay type in all cases: functional
Pseudomonas aeruginosa [1] = assay: Antibacterial activity against Pseudomonas aeruginosa isolated from lung biopsy specimen of patient by Etest
Pseudomonas aeruginosa [2] = assay: Antibacterial activity against Pseudomonas aeruginosa PAO1 harboring Pseudomonas aeruginosa plasmid DNA isolated from wound infection of patient by Etest
Pseudomonas aeruginosa [3] = assay: Antibacterial activity against Pseudomonas aeruginosa PAO1 by Etest
Pseudomonas aeruginosa [4] = assay: Antibacterial activity against Pseudomonas aeruginosa isolated from wound infection of patient by Etest
Pseudomonas aeruginosa [5] = assay: Antibacterial activity against Pseudomonas aeruginosa PAO1 harboring Pseudomonas aeruginosa plasmid DNA lung biopsy specimen of patient by Etest
Pseudomonas aeruginosa [6] = assay: Antibacterial activity against Pseudomonas aeruginosa isolated from lung biopsy specimen of patient by CLSI broth microdilution method
Procedure, shortened: (§1)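 CLSI standard broth microdilution MICs were determined for carbenicillin, ceftazidime, and ceftazidime plus clavulanate held at a fixed 4 μg/ml.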

Pseudomonas aeruginosa [7] = assay: Antibacterial activity against Pseudomonas aeruginosa PAO1 harboring Pseudomonas aeruginosa plasmid DNA lung biopsy specimen of patient by CLSI broth microdilution method
Procedure, shortened: (§2)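 Plasmid DNA from the clinical isolate was electroporated into PAO1, and transformants were selected on LB agar with 20 μg/ml ceftazidime. Transformants were confirmed by double-disk synergy test and PCR. CLSI broth microdilution MICs were determined for carbenicillin, ceftazidime, and ceftazidime plus fixed 4 μg/ml clavulanate.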

Pseudomonas aeruginosa [8] = assay: Antibacterial activity against Pseudomonas aeruginosa PAO1 harboring Pseudomonas aeruginosa plasmid DNA isolated from wound infection of patient by CLSI broth microdilution method; procedure, shortened: as §2
Pseudomonas aeruginosa [9] = assay: Antibacterial activity against Pseudomonas aeruginosa PAO1 harboring cloned pUCPOXA-2 by CLSI broth microdilution method; procedure, shortened: as §1
Pseudomonas aeruginosa [10] = assay: Antibacterial activity against Pseudomonas aeruginosa isolated from wound infection of patient by CLSI broth microdilution method; procedure, shortened: as §1
Pseudomonas aeruginosa [11] = assay: Antibacterial activity against Pseudomonas aeruginosa PAO1 harboring cloned pUCPOXA-161 by CLSI broth microdilution method; procedure, shortened: as §1
Pseudomonas aeruginosa [12] = assay: Antibacterial activity against Pseudomonas aeruginosa PAO1 by CLSI broth microdilution method
Procedure, shortened: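 MIC by standard CLSI broth microdilution, tested with carbenicillin, ceftazidime, and ceftazidime plus clavulanate at 4 μg/ml. P. aeruginosa PAO1 was the recipient strain, with transformants produced by electroporation and selected on LB agar with 20 μg/ml ceftazidime.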

Pseudomonas aeruginosa [13] = assay: Antibacterial activity against Pseudomonas aeruginosa PAO1 harboring cloned pUCPOXA-2 by Etest
Pseudomonas aeruginosa [14] = assay: Antibacterial activity against Pseudomonas aeruginosa PAO1 harboring cloned pUCPOXA-161 by Etest

Question: Which MIC (Pseudomonas aeruginosa [1]) does the source give for CO/N=C(\C(=O)N[C@@H]1C(=O)N2C(C(=O)[O-])=C(C[N+]3(C)CCCC3)CS[C@H]12)c1csc(N)n1 here?
Answer: 12 µg/mL (≈ 25 µM)

Question: What about the MIC (Pseudomonas aeruginosa [2]) of the same molecule?
Answer: 8 µg/mL (≈ 16.6 µM)

Question: And the MIC (Pseudomonas aeruginosa [3])?
Answer: 1 µg/mL (≈ 2.08 µM)

Question: And the MIC (Pseudomonas aeruginosa [4])?
Answer: 16 µg/mL (≈ 33.3 µM)

Question: What about the MIC (Pseudomonas aeruginosa [5]) of the same molecule?
Answer: 8 µg/mL (≈ 16.6 µM)

Question: With NCC[C@H](O)C(=O)N[C@@H]1C[C@H](N)[C@@H](O[C@H]2O[C@H](CN)[C@@H](O)[C@H](O)[C@H]2O)[C@H](O)[C@H]1O[C@H]1O[C@H](CO)[C@@H](O)[C@H](N)[C@H]1O [AMIKACIN] as the molecule, how does the MIC (Pseudomonas aeruginosa [1]) read?
Answer: 64 µg/mL (≈ 109 µM)

Question: What about the MIC (Pseudomonas aeruginosa [2]) of the same molecule?
Answer: 12 µg/mL (≈ 20.5 µM)

Question: And the MIC (Pseudomonas aeruginosa [3])?
Answer: 3 µg/mL (≈ 5.12 µM)

Question: And the MIC (Pseudomonas aeruginosa [4])?
Answer: 32 µg/mL (≈ 54.6 µM)

Question: What about the MIC (Pseudomonas aeruginosa [5]) of the same molecule?
Answer: 12 µg/mL (≈ 20.5 µM)

Question: How did the MIC (Pseudomonas aeruginosa [6]) turn out when CC1(C)S[C@@H]2[C@H](NC(=O)C(C(=O)O)c3ccccc3)C(=O)N2[C@H]1C(=O)O (stereo not given in full) [CARBENICILLIN] was run?
Answer: 128 µg/mL (≈ 338 µM)

Question: And the MIC (Pseudomonas aeruginosa [7])?
Answer: 128 µg/mL (≈ 338 µM)

Question: And the MIC (Pseudomonas aeruginosa [8])?
Answer: 128 µg/mL (≈ 338 µM)

Question: And the MIC (Pseudomonas aeruginosa [9])?
Answer: > 256 µg/mL

Question: And the MIC (Pseudomonas aeruginosa [10])?
Answer: 128 µg/mL (≈ 338 µM)

Question: What about the MIC (Pseudomonas aeruginosa [11]) of the same molecule?
Answer: 128 µg/mL (≈ 338 µM)

Question: What about the MIC (Pseudomonas aeruginosa [12]) of the same molecule?
Answer: 32 µg/mL (≈ 84.6 µM)

Question: Which MIC (Pseudomonas aeruginosa [6]) does the source give for CC(C)(O/N=C(\C(=O)N[C@@H]1C(=O)N2C(C(=O)[O-])=C(C[n+]3ccccc3)CS[C@H]12)c1csc(N)n1)C(=O)O [CEFTAZIDIME] here?
Answer: > 256 µg/mL

Question: What about the MIC (Pseudomonas aeruginosa [7]) of the same molecule?
Answer: 128 µg/mL (≈ 234 µM)

Question: What about the MIC (Pseudomonas aeruginosa [8]) of the same molecule?
Answer: 128 µg/mL (≈ 234 µM)

Question: And the MIC (Pseudomonas aeruginosa [9])?
Answer: 8 µg/mL (≈ 14.6 µM)

Question: What about the MIC (Pseudomonas aeruginosa [10]) of the same molecule?
Answer: > 256 µg/mL

Question: What about the MIC (Pseudomonas aeruginosa [11]) of the same molecule?
Answer: 64 µg/mL (≈ 117 µM)

Question: And the MIC (Pseudomonas aeruginosa [12])?
Answer: 2 µg/mL (≈ 3.66 µM)

Question: C[C@@H](O)[C@H]1C(=O)N2C(C(=O)O)=C(SCCNC=N)C[C@H]12 [IMIPENEM ANHYDROUS] was tested. Which MIC (Pseudomonas aeruginosa [1]) did it give?
Answer: 32 µg/mL (≈ 107 µM)

Question: What about the MIC (Pseudomonas aeruginosa [2]) of the same molecule?
Answer: 1 µg/mL (≈ 3.34 µM)

Question: And the MIC (Pseudomonas aeruginosa [3])?
Answer: 1.5 µg/mL (≈ 5.01 µM)

Question: What about the MIC (Pseudomonas aeruginosa [4]) of the same molecule?
Answer: 16 µg/mL (≈ 53.4 µM)

Question: And the MIC (Pseudomonas aeruginosa [5])?
Answer: 1 µg/mL (≈ 3.34 µM)

Question: What about the MIC (Pseudomonas aeruginosa [13]) of the same molecule?
Answer: 1.5 µg/mL (≈ 5.01 µM)

Question: And the MIC (Pseudomonas aeruginosa [14])?
Answer: 1.5 µg/mL (≈ 5.01 µM)

Question: With C[C@@H](O)[C@H]1C(=O)N2C(C(=O)O)=C(S[C@@H]3CN[C@H](C(=O)N(C)C)C3)[C@H](C)[C@H]12 [MEROPENEM] as the molecule, how does the MIC (Pseudomonas aeruginosa [1]) read?
Answer: 8 µg/mL (≈ 20.9 µM)

Question: What about the MIC (Pseudomonas aeruginosa [2]) of the same molecule?
Answer: 0.75 µg/mL (≈ 1.96 µM)

Question: And the MIC (Pseudomonas aeruginosa [3])?
Answer: 0.38 µg/mL (≈ 0.991 µM)

Question: What about the MIC (Pseudomonas aeruginosa [4]) of the same molecule?
Answer: 6 µg/mL (≈ 15.6 µM)

Question: What about the MIC (Pseudomonas aeruginosa [5]) of the same molecule?
Answer: 0.75 µg/mL (≈ 1.96 µM)

Question: And the MIC (Pseudomonas aeruginosa [13])?
Answer: 0.38 µg/mL (≈ 0.991 µM)

Question: What about the MIC (Pseudomonas aeruginosa [14]) of the same molecule?
Answer: 0.5 µg/mL (≈ 1.3 µM)

Question: Which MIC (Pseudomonas aeruginosa [1]) does the source give for CCN1CCN(C(=O)N[C@@H](C(=O)N[C@@H]2C(=O)N3[C@@H]2SC(C)(C)[C@@H]3C(=O)O)c2ccccc2)C(=O)C1=O [PIPERACILLIN] here?
Answer: 24 µg/mL (≈ 46.4 µM)

Question: And the MIC (Pseudomonas aeruginosa [2])?
Answer: 16 µg/mL (≈ 30.9 µM)

Question: What about the MIC (Pseudomonas aeruginosa [3]) of the same molecule?
Answer: 2 µg/mL (≈ 3.86 µM)

Question: What about the MIC (Pseudomonas aeruginosa [4]) of the same molecule?
Answer: 24 µg/mL (≈ 46.4 µM)

Question: What about the MIC (Pseudomonas aeruginosa [5]) of the same molecule?
Answer: 32 µg/mL (≈ 61.8 µM)

Question: And the MIC (Pseudomonas aeruginosa [13])?
Answer: 48 µg/mL (≈ 92.7 µM)

Question: What about the MIC (Pseudomonas aeruginosa [14]) of the same molecule?
Answer: 24 µg/mL (≈ 46.4 µM)

Question: Which MIC (Pseudomonas aeruginosa [1]) does the source give for NC[C@H]1O[C@H](O[C@H]2[C@H](O)[C@@H](O[C@H]3O[C@H](CO)[C@@H](O)[C@H](N)[C@H]3O)[C@H](N)C[C@@H]2N)[C@H](N)C[C@@H]1O [TOBRAMYCIN] here?
Answer: 64 µg/mL (≈ 137 µM)

Question: And the MIC (Pseudomonas aeruginosa [2])?
Answer: 12 µg/mL (≈ 25.7 µM)

Question: And the MIC (Pseudomonas aeruginosa [3])?
Answer: 1 µg/mL (≈ 2.14 µM)

Question: What about the MIC (Pseudomonas aeruginosa [4]) of the same molecule?
Answer: 48 µg/mL (≈ 103 µM)

Question: What about the MIC (Pseudomonas aeruginosa [5]) of the same molecule?
Answer: 12 µg/mL (≈ 25.7 µM)

Question: Which MIC (Pseudomonas aeruginosa [1]) does the source give for COLISTIN here?
Answer: 2 µg/mL

Question: And the MIC (Pseudomonas aeruginosa [2])?
Answer: 2 µg/mL

Question: And the MIC (Pseudomonas aeruginosa [3])?
Answer: 2 µg/mL

Question: And the MIC (Pseudomonas aeruginosa [4])?
Answer: 2 µg/mL

Question: And the MIC (Pseudomonas aeruginosa [5])?
Answer: 2 µg/mL

Question: What does the source list for GENTAMICIN?
Answer: MIC (Pseudomonas aeruginosa [1]): 64 µg/mL; MIC (Pseudomonas aeruginosa [2]): 12 µg/mL; MIC (Pseudomonas aeruginosa [3]): 2 µg/mL; MIC (Pseudomonas aeruginosa [4]): 32 µg/mL; MIC (Pseudomonas aeruginosa [5]): 8 µg/mL
